Calls of active or inactive are those of the source.

Results on 15 compounds are retold here after ChEMBL document CHEMBL4196196, “Phosphonamidate Prodrugs of a Butyrophilin Ligand Display Plasma Stability and Potent Vγ9 Vδ2 T Cell Stimulation” (J Med Chem, 2018).

Tested on in one data set: not listed separately
The data set can be described thus: Stability in 50% pooled human plasma assessed as half life at 100 uM by LC-MS method. The data set is classed as ADME, cell-free.
Conditions: not given
Summed up: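 Compound at 100 µM final in pooled human plasma diluted to 50% with PBS, pH 7.5. Analysed by positive-mode LC-MS on C18 with a water/acetonitrile gradient from 25 to 80% over 9 min. Fraction remaining came from peak integration, and half-life was calculated from it. Each point run 2–4 times.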
As to `C/C(=C\CCP(=O)(NCC(=O)OC(C)C)Oc1ccccc1)CO` (stereo unspecified), the t1/2 was > 24 h.

As for `C/C(=C\CCP(=O)(NCC(=O)OC(C)C)Oc1cccc2ccccc12)CO` (stereo unspecified), the t1/2 is > 24 h.

As to `C/C(=C\CCP(=O)(NCC(=O)OC(C)C)Oc1ccc2ccccc2c1)CO` (stereo unspecified), the t1/2 is > 24 h.

As for `COC(=O)CNP(=O)(CC/C=C(\C)CO)Oc1ccc2ccccc2c1` (stereo unspecified), the t1/2 is > 24 h.

On to `C/C(=C\CCP(=O)(OCOC(=O)C(C)(C)C)OCOC(=O)C(C)(C)C)CO`, for which the t1/2 turned out to be 8.4 h.

With `COC(=O)CNP(=O)(CC/C=C(\C)CO)Oc1cccc2ccccc12` (stereo unspecified), the t1/2 is > 24 h.

Take `CCOC(=O)CNP(=O)(CC/C=C(\C)CO)Oc1cccc2ccccc12` (stereo unspecified): the t1/2 is > 24 h.

In the case of `CCOC(=O)CNP(=O)(CC/C=C(\C)CO)Oc1ccc2ccccc2c1` (stereo unspecified), the t1/2 was > 24 h.

With `COC(=O)CNP(=O)(CC/C=C(\C)CO)Oc1ccccc1` (stereo unspecified), the t1/2 was > 24 h.

In the next data set the test system is K562. The data set can be described thus: Cytotoxicity in human K562 cells assessed as reduction in cell viability incubated for 72 hrs by cell-QB reagent based assay. The following applies: K562, 72 h. The gist of the method: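 K562 cells seeded at 0.5 × 10⁴ per well in RPMI and exposed to a range of compound concentrations, up to 100 µM, for 72 h. Cell-QB reagent was added for the final 2 h and read by fluorescence. Viability was expressed as % of untreated cells after subtracting a media-only blank. Three independent experiments.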
Regarding `C/C(=C\CCP(=O)(NCC(=O)OC(C)C)Oc1cccc2ccccc12)CO` (stereo unspecified), the IC50 is > 100000 nM.

Consider `C/C(=C\CCP(=O)(NCC(=O)OC(C)C)Oc1ccc2ccccc2c1)CO` (stereo unspecified), for which the IC50 is > 100000 nM.

As to `Oc1cccc2ccccc12` [1-NAPHTHOL], the IC50 was > 100000 nM.

Regarding `COC(=O)CNP(=O)(CC/C=C(\C)CO)Oc1ccc2ccccc2c1` (stereo unspecified), the IC50 was > 100000 nM.

On to `COC(=O)CNP(=O)(CC/C=C(\C)CO)Oc1cccc2ccccc12` (stereo unspecified), for which the IC50 was determined as 40000 nM.

As for `Oc1ccccc1` [PHENOL], the IC50 is > 100000 nM.

`CCOC(=O)CNP(=O)(CC/C=C(\C)CO)Oc1ccccc1` (stereo unspecified): the IC50 is > 100000 nM.

On to `Oc1ccc2ccccc2c1` [BETANAPHTHOL], for which the IC50 was > 100000 nM.

For the compound `COC(=O)CNP(=O)(CC/C=C(\C)CO)Oc1ccccc1` (stereo unspecified), the IC50 is > 100000 nM.

The target of another data set is T1, Butyrophilin subfamily 3 member A1 (Homo sapiens, UniProt O00481). The data set is described as follows: Binding affinity to BTN3A1 in human PBMC assessed as stimulation of Vgamma9 Vdelta2 T cells at 100 nM incubated for 3 days and measured after 11 days post compound removal by flow cytometry.
Conditions: not given
Summed up: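 Human PBMC exposed to compound at 100 nM for 3 days, then left to proliferate 11 days before counting Vγ9Vδ2 T cells. […] Negative control was cells with interleukin 2 and no compound. Data from 3 independent experiments.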
In general terms: A flow cytometer gives signals particle by particle.
Target sequence in this assay (O00481 30-513 limits assumed): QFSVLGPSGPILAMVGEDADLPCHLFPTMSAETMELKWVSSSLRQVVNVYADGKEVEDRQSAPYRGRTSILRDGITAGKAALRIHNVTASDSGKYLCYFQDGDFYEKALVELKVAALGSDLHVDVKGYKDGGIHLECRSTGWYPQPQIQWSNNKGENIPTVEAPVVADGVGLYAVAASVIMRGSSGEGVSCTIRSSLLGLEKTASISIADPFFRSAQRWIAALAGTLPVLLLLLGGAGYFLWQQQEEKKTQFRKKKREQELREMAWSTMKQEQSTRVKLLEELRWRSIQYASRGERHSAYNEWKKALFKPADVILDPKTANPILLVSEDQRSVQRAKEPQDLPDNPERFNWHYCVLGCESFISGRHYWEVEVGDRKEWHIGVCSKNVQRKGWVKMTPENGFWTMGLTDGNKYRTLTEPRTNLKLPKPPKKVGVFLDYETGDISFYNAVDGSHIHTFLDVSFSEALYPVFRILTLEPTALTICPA
As to `C/C(=C\CCP(=O)(NCC(=O)OC(C)C)Oc1ccccc1)CO` (stereo unspecified), the outcome was Active.

Turning to `C/C(=C\CCP(=O)(NCC(=O)OC(C)C)Oc1cccc2ccccc12)CO` (stereo unspecified), the result was Active.

With `C/C(=C\CCP(=O)(NCC(=O)OC(C)C)Oc1ccc2ccccc2c1)CO` (stereo unspecified), the outcome was Active.

In the case of `COC(=O)CNP(=O)(CC/C=C(\C)CO)Oc1ccc2ccccc2c1` (stereo unspecified), the outcome was Active.

Take `C/C(=C\CCP(=O)(OCOC(=O)C(C)(C)C)OCOC(=O)C(C)(C)C)CO`: the outcome was Active.

Take `COC(=O)CNP(=O)(CC/C=C(\C)CO)Oc1cccc2ccccc12` (stereo unspecified): the result was Active.

In the case of `C/C(=C\COP(=O)(O)OP(=O)(O)O)CO`, the result was Active.

For the compound `CCOC(=O)CNP(=O)(CC/C=C(\C)CO)Oc1cccc2ccccc12` (stereo unspecified), the result was Active.

As to `CCOC(=O)CNP(=O)(CC/C=C(\C)CO)Oc1ccccc1` (stereo unspecified), the outcome was Active.

Consider `CCOC(=O)CNP(=O)(CC/C=C(\C)CO)Oc1ccc2ccccc2c1` (stereo unspecified), for which the outcome was Active.

For `COC(=O)CNP(=O)(CC/C=C(\C)CO)Oc1ccccc1` (stereo unspecified), the result was Active.

Tested on in another data set: not listed separately
The data set can be described thus: Stability in 50% pooled human plasma assessed as compound hydrolysis at 100 uM after 2 hrs by LC-MS method relative to control. Conditions: read-out: Drug degradation. The data set is classed as ADME, cell-free. The gist of the method: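 Compound at 100 µM final in pooled human plasma diluted to 50% with PBS, pH 7.5. Sampled at 2 h (also 24 h), then extracted into acetonitrile and debris spun down. Analysed by positive-mode LC-MS on C18 with a 25→80% acetonitrile gradient over 9 min. Fraction remaining from peak integration; 2–4 independent runs.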
For the compound `C/C(=C\CCP(=O)(OCOC(=O)C(C)(C)C)OCOC(=O)C(C)(C)C)CO`, the metabolised at 2 h, 100 µM was > 95%.

Tested on in a further data set: not listed separately
The data set is described as follows: Half life in human plasma.
Conditions: not given
The data set is classed as ADME, cell-free. The gist of the method: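 Compound at 100 µM final in pooled human plasma diluted to 50% with PBS, pH 7.5. Incubated for various times, including 2 and 24 h, then extracted with acetonitrile and centrifuged. Analysed by positive-mode LC-MS on C18 with a water/acetonitrile gradient from 25 to 80% over 9 min. Fraction remaining came from peak integration, and half-life was calculated from it. Each point run 2–4 times.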
`COc1ccc2cc(C(=O)OCOP(=O)(CC/C=C(\C)CO)OC)c(=O)oc2c1` (stereo unspecified) registered a half-life of 6 to 8 h.

A further data set has as its target T1, Butyrophilin subfamily 3 member A1. The data set can be described thus: Binding affinity to BTN3A1 in human Vgamma9 Vdelta2 T cells mixed with human K562 cells pretreated with compound for 4 hrs assessed as INF-gamma production measured after 20 hrs by ELISA.
Conditions: not given
The gist of the method: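 K562 target cells loaded with compound for 4 h, then washed. They were co-cultured with Vγ9Vδ2 T cells purified by negative selection, at 3:1 effector:target. After 20 h, supernatant interferon γ was measured by ELISA. EC₅₀ reported with 95% CI. Three independent experiments using ≥2 donors.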
Target sequence in this assay (O00481 whole entry): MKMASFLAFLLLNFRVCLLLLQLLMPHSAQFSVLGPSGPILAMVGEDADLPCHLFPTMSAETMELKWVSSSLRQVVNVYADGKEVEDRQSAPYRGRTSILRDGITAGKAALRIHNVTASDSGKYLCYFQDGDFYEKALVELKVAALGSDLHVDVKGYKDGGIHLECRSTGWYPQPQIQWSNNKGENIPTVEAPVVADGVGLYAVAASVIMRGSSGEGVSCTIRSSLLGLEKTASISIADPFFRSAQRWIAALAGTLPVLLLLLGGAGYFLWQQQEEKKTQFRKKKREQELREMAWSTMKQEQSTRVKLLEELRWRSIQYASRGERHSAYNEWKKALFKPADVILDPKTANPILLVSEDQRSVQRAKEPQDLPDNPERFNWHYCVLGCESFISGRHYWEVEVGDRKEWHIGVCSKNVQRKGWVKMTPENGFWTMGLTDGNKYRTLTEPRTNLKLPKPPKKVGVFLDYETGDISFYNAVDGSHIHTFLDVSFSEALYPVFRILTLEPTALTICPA
With `C/C(=C\CCP(=O)(NCC(=O)OC(C)C)Oc1ccccc1)CO` (stereo unspecified), the 50% effective concentration (EC50) is 740 nM.

In the case of `C/C(=C\CCP(=O)(NCC(=O)OC(C)C)Oc1cccc2ccccc12)CO` (stereo unspecified), the EC50 was 290 nM.

As for `C/C(=C\CCP(=O)(NCC(=O)OC(C)C)Oc1ccc2ccccc2c1)CO` (stereo unspecified), the EC50 amounted to 210 nM.

For `COC(=O)CNP(=O)(CC/C=C(\C)CO)Oc1ccc2ccccc2c1` (stereo unspecified), the EC50 is 120 nM.

Regarding `COC(=O)CNP(=O)(CC/C=C(\C)CO)Oc1cccc2ccccc12` (stereo unspecified), the EC50 amounted to 130 nM.

`CCOC(=O)CNP(=O)(CC/C=C(\C)CO)Oc1cccc2ccccc12` (stereo unspecified): the EC50 turned out to be 62 nM.

As to `CCOC(=O)CNP(=O)(CC/C=C(\C)CO)Oc1ccccc1` (stereo unspecified), the EC50 worked out at 170 nM.

`CCOC(=O)CNP(=O)(CC/C=C(\C)CO)Oc1ccc2ccccc2c1` (stereo unspecified): the concentration giving a half-maximal response (EC50) was 93 nM.

Consider `COC(=O)CNP(=O)(CC/C=C(\C)CO)Oc1ccccc1` (stereo unspecified), for which the EC50 was 460 nM.

Another data set shares this target. The data set is described as follows: Binding affinity to BTN3A1 in human PBMC assessed as stimulation of Vgamma9 Vdelta2 T cells at 100 nM incubated for 3 days and measured after 11 days post compound removal by flow cytometry relative to (E)-dimethyl 5-hydroxy-4-methylpent-3-enylphosphonate.
Conditions: not given
Target sequence in this assay (O00481 30-513 limits assumed): as the sequence (O00481 30-513 limits assumed) above
As for `C/C(=C\CCP(=O)(NCC(=O)OC(C)C)Oc1ccccc1)CO` (stereo unspecified), the Ratio EC50 turned out to be 4.9.

For `C/C(=C\CCP(=O)(NCC(=O)OC(C)C)Oc1cccc2ccccc12)CO` (stereo unspecified), the Ratio EC50 amounted to 16.

As for `C/C(=C\CCP(=O)(NCC(=O)OC(C)C)Oc1ccc2ccccc2c1)CO` (stereo unspecified), the Ratio EC50 amounted to 6.6.

As to `COC(=O)CNP(=O)(CC/C=C(\C)CO)Oc1ccc2ccccc2c1` (stereo unspecified), the Ratio EC50 is 9.3.

Regarding `COC(=O)CNP(=O)(CC/C=C(\C)CO)Oc1cccc2ccccc12` (stereo unspecified), the Ratio EC50 turned out to be 12.

In the case of `CCOC(=O)CNP(=O)(CC/C=C(\C)CO)Oc1cccc2ccccc12` (stereo unspecified), the Ratio EC50 was 15.

`CCOC(=O)CNP(=O)(CC/C=C(\C)CO)Oc1ccc2ccccc2c1` (stereo unspecified): the Ratio EC50 amounted to 10.

For `COC(=O)CNP(=O)(CC/C=C(\C)CO)Oc1ccccc1` (stereo unspecified), the Ratio EC50 worked out at 3.6.

The target is the same in a further data set. The data set can be described thus: Binding affinity to BTN3A1 in human PBMC assessed as stimulation of Vgamma9 Vdelta2 T cells at 100 nM incubated for 3 days and measured after 11 days post compound removal by flow cytometry relative to sodium (E)-5-hydroxy-4-methylpent-3-enylphosphonate.
Conditions: not given
Target sequence in this assay (O00481 30-513 limits assumed): as above
`C/C(=C\CCP(=O)(NCC(=O)OC(C)C)Oc1ccccc1)CO` (stereo unspecified): the Ratio EC50 was 3600.

As to `C/C(=C\CCP(=O)(NCC(=O)OC(C)C)Oc1cccc2ccccc12)CO` (stereo unspecified), the Ratio EC50 amounted to 12000.

As for `C/C(=C\CCP(=O)(NCC(=O)OC(C)C)Oc1ccc2ccccc2c1)CO` (stereo unspecified), the Ratio EC50 was found to be 4900.

For the compound `COC(=O)CNP(=O)(CC/C=C(\C)CO)Oc1ccc2ccccc2c1` (stereo unspecified), the Ratio EC50 came to 6900.

As to `COC(=O)CNP(=O)(CC/C=C(\C)CO)Oc1cccc2ccccc12` (stereo unspecified), the Ratio EC50 is 9100.

As for `CCOC(=O)CNP(=O)(CC/C=C(\C)CO)Oc1cccc2ccccc12` (stereo unspecified), the Ratio EC50 is 11000.

As for `CCOC(=O)CNP(=O)(CC/C=C(\C)CO)Oc1ccc2ccccc2c1` (stereo unspecified), the Ratio EC50 came out at 7500.

Turning to `COC(=O)CNP(=O)(CC/C=C(\C)CO)Oc1ccccc1` (stereo unspecified), the Ratio EC50 is 2700.

As usually defined, the IC50 is the point on the concentration scale where inhibition reaches its midpoint. For orientation: half-life means the time needed for the level to fall by half in the phase considered. The low end stands for rapid decline, the high end for slow decline. Usually EC50 stands for the midpoint of the concentration-response curve.
